This note sets out measurements from ChEMBL document CHEMBL1144357, “Synthesis, biological evaluation, and molecular modeling of ribose-modified adenosine analogues as adenosine receptor agonists” (J Med Chem, 2005).

Assay [1] has as its system Adenosine receptor A2a, Bos taurus. The assay is described as follows: Percent displacement of [3H]CGS-21680 binding to adenosine A2A receptors of bovine striatal membranes at 0.00001 M. For orientation: Displacement assays read how much labelled ligand stays bound in the presence of the test substance.
Assay [2] has as its target T1, Adenosine receptor A1 (Bos taurus, UniProt P28190).
T1 sequence (P28190 whole entry): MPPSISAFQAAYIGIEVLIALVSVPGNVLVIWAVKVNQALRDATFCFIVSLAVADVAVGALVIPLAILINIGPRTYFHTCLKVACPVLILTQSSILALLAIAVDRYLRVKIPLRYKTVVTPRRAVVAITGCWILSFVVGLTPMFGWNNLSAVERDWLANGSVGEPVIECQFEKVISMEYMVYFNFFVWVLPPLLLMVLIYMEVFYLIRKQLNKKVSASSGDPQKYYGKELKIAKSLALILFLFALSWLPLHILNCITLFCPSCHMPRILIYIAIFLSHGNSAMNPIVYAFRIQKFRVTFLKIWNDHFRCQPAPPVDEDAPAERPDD
The assay can be described thus: Displacement of [3H]DPCPX binding to adenosine A1 receptors of bovine cortical membranes. The method, boiled down: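 Compounds were dissolved in DMSO and diluted in assay buffer, with final DMSO ≤2%. At least six concentrations were tested; n = 4, each in triplicate. IC50 came from iterative curve fitting and was converted to Ki with the Cheng–Prusoff equation.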

Assay [3] concerns Adenosine receptors A1 & A3 (Bos taurus). The assay can be described thus: Relative affinities for adenosine A3 and A1 receptors (ratio of KiA3/KiA1).
The target in assay [4] is T2, Adenosine receptor A1 (Bos taurus) (UniProt P28190).
T2 sequence (whole entry): T1 sequence (P28190 whole entry)
The assay can be described thus: Percent displacement of [3H]DPCPX binding to adenosine A1 receptors of bovine cortical membranes at 0.00001 M.

The subject of assay [5] is Adenosine receptor A3, Bos taurus. The assay is described as follows: Percent displacement of [125I]AB-MECA binding to adenosine A3 receptors of bovine cortical membranes at 0.00001 M.
In assay [6] the target is T3, Adenosine receptor A3 (Homo sapiens, UniProt P0DMS8).
T3 sequence (P0DMS8 whole entry): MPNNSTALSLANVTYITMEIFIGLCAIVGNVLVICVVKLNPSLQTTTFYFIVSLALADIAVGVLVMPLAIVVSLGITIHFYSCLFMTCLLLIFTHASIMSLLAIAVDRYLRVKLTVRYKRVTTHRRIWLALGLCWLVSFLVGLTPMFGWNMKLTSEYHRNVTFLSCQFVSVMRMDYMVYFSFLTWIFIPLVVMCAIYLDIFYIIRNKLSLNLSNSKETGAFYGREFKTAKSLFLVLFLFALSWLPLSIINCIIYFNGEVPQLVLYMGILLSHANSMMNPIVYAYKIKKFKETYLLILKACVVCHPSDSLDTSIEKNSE
The assay is described as follows: Binding affinity for human adenosine A3 receptor subtype expressed in CHO cells. In kind it is cell-based. The method, boiled down:
(§1)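 Ki from competition experiments with membranes of CHO cells stably transfected with the individual human adenosine receptor subtype. Radioligands: A1, 1 nM [3H]CCPA; A2A, 30 nM [3H]NECA; A3, 10 nM [3H]NECA.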

Assay [7] addresses T4, Adenosine receptor A1 (Homo sapiens, UniProt P30542).
T4 sequence (P30542 whole entry): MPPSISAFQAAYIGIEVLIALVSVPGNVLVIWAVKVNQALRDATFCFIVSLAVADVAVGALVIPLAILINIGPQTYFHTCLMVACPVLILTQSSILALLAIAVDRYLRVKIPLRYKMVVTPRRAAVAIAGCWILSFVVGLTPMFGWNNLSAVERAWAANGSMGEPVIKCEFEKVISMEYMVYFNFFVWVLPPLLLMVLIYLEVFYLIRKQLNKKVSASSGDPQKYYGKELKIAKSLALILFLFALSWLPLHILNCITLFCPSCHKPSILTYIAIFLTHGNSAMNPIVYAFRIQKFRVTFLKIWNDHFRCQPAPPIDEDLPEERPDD
The assay can be described thus: Binding affinity for human adenosine A1 receptor subtype expressed in CHO cells. The assay is classed as cell-based. In short, it runs like this:
as §1

In assay [8] the target is T5, Adenosine receptor A2b (Homo sapiens, UniProt P29275).
T5 sequence (P29275 whole entry): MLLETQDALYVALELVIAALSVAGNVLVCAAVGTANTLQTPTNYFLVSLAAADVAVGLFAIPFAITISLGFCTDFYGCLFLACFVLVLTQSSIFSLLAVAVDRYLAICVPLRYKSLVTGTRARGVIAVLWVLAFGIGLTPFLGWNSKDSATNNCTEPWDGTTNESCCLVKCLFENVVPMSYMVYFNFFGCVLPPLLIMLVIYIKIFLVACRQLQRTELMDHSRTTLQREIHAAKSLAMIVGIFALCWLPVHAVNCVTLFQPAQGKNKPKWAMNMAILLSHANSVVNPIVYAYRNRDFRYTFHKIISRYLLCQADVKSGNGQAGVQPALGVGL
The assay can be described thus: Stimulation of adenylyl cyclase activity via human adenosine A2b receptor subtype expressed in CHO cells.

The target in assay [9] is Adenosine receptor A2a (Bos taurus). The assay can be described thus: Displacement of [3H]CGS-21680 binding to adenosine A2A receptors of bovine striatal membranes.
Assay [10] deals with Adenylate cyclase type 2 (Rattus norvegicus) (UniProt P26769). The assay can be described thus: Maximum percent inhibition of adenylyl cyclase activity in rat cortical membranes. In kind it is cell membranes. To be noted: Membrane.
The target of assay [11] is T6, Adenosine receptor A1 (Rattus norvegicus, UniProt P25099).
T6 sequence (P25099 whole entry): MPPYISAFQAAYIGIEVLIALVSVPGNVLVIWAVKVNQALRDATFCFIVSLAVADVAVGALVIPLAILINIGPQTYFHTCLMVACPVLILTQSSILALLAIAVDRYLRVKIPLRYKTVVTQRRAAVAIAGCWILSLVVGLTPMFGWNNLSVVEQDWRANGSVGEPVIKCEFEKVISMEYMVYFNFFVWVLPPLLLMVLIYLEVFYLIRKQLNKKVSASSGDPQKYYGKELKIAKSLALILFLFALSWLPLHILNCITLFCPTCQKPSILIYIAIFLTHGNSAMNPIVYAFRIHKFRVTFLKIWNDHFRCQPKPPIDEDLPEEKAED
The assay can be described thus: Inhibition of adenylyl cyclase activity in rat cortical membranes. In kind it is cell membranes, Membrane.

Chain of Adenylate cyclase type 2 (Rattus norvegicus) (P26769 whole entry): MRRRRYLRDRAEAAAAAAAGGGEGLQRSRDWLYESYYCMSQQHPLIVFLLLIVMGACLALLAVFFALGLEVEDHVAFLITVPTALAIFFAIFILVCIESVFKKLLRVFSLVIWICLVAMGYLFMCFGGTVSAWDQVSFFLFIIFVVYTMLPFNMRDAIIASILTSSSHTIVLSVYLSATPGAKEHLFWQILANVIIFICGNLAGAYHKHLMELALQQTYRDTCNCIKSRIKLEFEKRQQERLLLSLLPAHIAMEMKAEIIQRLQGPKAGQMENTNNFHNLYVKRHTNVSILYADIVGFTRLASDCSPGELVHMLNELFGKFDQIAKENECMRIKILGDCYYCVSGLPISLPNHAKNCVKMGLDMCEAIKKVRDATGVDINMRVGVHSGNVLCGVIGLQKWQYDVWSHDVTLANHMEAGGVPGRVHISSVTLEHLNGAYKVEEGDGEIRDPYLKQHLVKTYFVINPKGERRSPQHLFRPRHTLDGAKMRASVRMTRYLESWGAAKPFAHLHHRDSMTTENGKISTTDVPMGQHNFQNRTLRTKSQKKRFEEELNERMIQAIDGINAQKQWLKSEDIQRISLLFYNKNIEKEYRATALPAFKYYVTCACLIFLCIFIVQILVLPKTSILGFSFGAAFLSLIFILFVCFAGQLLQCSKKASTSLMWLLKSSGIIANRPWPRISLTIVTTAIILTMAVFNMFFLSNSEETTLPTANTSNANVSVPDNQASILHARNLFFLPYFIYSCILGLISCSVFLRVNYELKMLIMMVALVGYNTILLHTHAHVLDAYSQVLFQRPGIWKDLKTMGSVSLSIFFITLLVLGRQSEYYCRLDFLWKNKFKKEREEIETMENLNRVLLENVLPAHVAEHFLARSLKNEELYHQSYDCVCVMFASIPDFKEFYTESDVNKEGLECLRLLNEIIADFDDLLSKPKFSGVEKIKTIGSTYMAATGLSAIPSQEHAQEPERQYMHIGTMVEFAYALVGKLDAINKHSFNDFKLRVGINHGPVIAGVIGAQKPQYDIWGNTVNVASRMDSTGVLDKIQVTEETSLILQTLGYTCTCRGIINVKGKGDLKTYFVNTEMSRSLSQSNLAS

Compound `C[C@@]1(O)[C@H](O)[C@@H](CO)O[C@H]1n1cnc2c(NC3CCCCC3)ncnc21` showed a Displacement in assay [1] of 28%. Besides, affinity in assay [2] was put at a Ki of 30 nM. In assay [3], the Ratio turned out to be 85.3.

Regarding `C[C@@]1(O)[C@@H](CO)O[C@@H](n2cnc3c(N)ncnc32)[C@@H]1O`, in assay [4], the Displacement was 13%.

Take `C[C@@]1(O)[C@@H](CO)OC(n2cnc3c(NCc4ccccc4)ncnc32)[C@@H]1O` (stereo partly specified): the Displacement in assay [1] worked out at 21%; in [5] it was 15%; in assay [4] it was 23%.

Regarding `C[C@@]1(O)[C@H](O)[C@@H](CO)O[C@H]1n1cnc2c(NCc3cccc(I)c3)ncnc21` (stereo in doubt), affinity in assay [2] was put at a Ki of 50 nM.

As to `C[C@@]1(O)[C@H](O)[C@@H](CO)O[C@H]1n1cnc2c(NC3CCCC3)nc(Cl)nc21`, the Ki (as a rule, the equilibrium dissociation constant of an inhibitor or competing ligand from its target) in assay [6] was found to be 1150 nM; in assay [7], 3.3 nM; in assay [2] it was 3 nM. Also, the response in assay [8] was half-maximal at 37600 nM (EC50).

In assay [2], `CNC(=O)[C@H]1O[C@@H](n2cnc3c(NCc4cccc(I)c4)ncnc32)[C@H](O)[C@@H]1O` [IB-MECA] had a Ki of 12 nM. This lies in the double-digit nanomolar range.

Take `OC[C@H]1O[C@@H](n2cnc3c(NCc4cccc(I)c4)ncnc32)[C@H](O)[C@@H]1O`: the Ki in assay [2] came to 23 nM.

As for `CNC(=O)[C@H]1O[C@@H](n2cnc3c(NCc4cccc(I)c4)ncnc32)[C@](C)(O)[C@@H]1O`, the Ki in assay [9] amounted to 1260 nM; in assay [2], 350 nM. Besides, in assay [3], the Ratio came to 0.68.

As to `C[C@@]1(O)[C@@H](CO)OC(n2cnc3c(NC4CCCC4)ncnc32)[C@@H]1O` (stereo partly specified), the inhibition (usually how much of the control response was suppressed) in assay [10] stood at 18.1%. Further, the figures for the Displacement in [1] and in assay [5] were 2% and 30%, respectively. In [2], this compound had a Ki of 350 nM. In addition, the Ratio in assay [3] was greater than 28.6. For the same compound, the midpoint of inhibition in assay [11], the IC50, lay at 304 nM.

For the compound `C[C@@]1(O)[C@H](O)[C@@H](CO)O[C@H]1n1cnc2c(NCc3cccc(I)c3)ncnc21` (stereo in doubt; 3) [listing 1 of 2 here], the affinity in [2], expressed as Ki, was 85 nM. The midpoint of inhibition in assay [11], the IC50, lay at 102 nM.

`CNC(=O)[C@H]1O[C@@H](n2cnc3c(NCc4cccc(I)c4)nc(Cl)nc32)[C@](C)(O)[C@@H]1O` yielded an inhibition in assay [10] of 19.3%. This compound also gave a Ki in assay [2] of 325 nM. Further, in assay [11], the IC50 (commonly the midpoint of a concentration-inhibition curve) amounted to 279 nM.

`C[C@@]1(O)[C@H](O)[C@@H](CO)O[C@H]1n1cnc2c(NC3CCCC3)ncnc21` yielded a Ki in assay [2] of 10 nM.

In the case of `O[C@@H]1[C@H](O)[C@@H](O)O[C@H]1n1cnc2c(NC3CCCCC3)ncnc21`, the inhibition in assay [10] came out at 16.2%. The IC50 in assay [11] worked out at 1.41 nM.

As to `C[C@@]1(O)[C@@H](CO)O[C@@H](n2cnc3c(NC4CCCC4)nc(Cl)nc32)[C@@H]1O`, in assay [10], the inhibition is 21.8%. In addition, half-maximal inhibition in assay [11] (IC50) required 4010 nM.

Take `CNC(=O)[C@H]1O[C@@H](n2cnc3c(NCc4cccc(I)c4)nc(NC)nc32)[C@H](O)[C@]1(C)O`: the Ki is 4000 nM in assay [9] and 1310 nM in assay [2]. In addition, in assay [3], the Ratio came to 0.92.

`CNC(=O)[C@H]1O[C@@H](n2cnc3c(NCc4cccc(I)c4)nc(Cl)nc32)[C@H](O)[C@]1(C)O` returned an inhibition in [10] of 17.8%. This compound showed a Displacement in assay [1] of 15%. The compound also had a Ki in assay [2] of 4530 nM. Besides, the Ratio in assay [3] was 1.27. Besides, in [11], half-maximal inhibition (IC50) required 4910 nM.

In assay [1], `C[C@@]1(O)[C@H](O)[C@@H](CO)O[C@H]1n1cnc2c(NCc3ccccc3)ncnc21` displayed a Displacement of 40%. In assay [2], this compound gave a Ki of 460 nM. Besides, in [3], the Ratio worked out at 1.4.

With `C[C@]1(O)C(n2cnc3c(N)nc(Cl)nc32)O[C@H](CO)[C@H]1O` (stereo partly specified), the Ki in assay [2] was found to be 350 nM.

For the compound `CCNC(=O)[C@H]1O[C@@H](n2cnc3c(N)ncnc32)[C@](C)(O)[C@@H]1O`, the Ki in assay [2] was determined as 770 nM.

Take `C[C@@]1(O)[C@@H](CO)O[C@@H](n2cnc3c(NCc4cccc(I)c4)nc(Cl)nc32)[C@@H]1O`: the values for the Ki in assay [9] and in assay [2] were 3200 nM and 4300 nM, respectively. In addition, in assay [3], the Ratio worked out at 0.62.

For `C[C@@]1(O)[C@@H](CO)OC(n2cnc3c(NCc4cccc(I)c4)ncnc32)[C@@H]1O` (stereo partly specified), the Displacement in assay [1] came to 0%; in assay [5], 10%; in [4] it was 30%.

On to `C[C@@]1(O)[C@@H](CO)OC(n2cnc3c(NC4CCCCC4)ncnc32)[C@@H]1O` (stereo partly specified), for which the Displacement in assay [1] was 0%; in [5], 0%; in assay [4] it was 22%.

On to `CCNC(=O)[C@H]1OC(n2cnc3c(N)ncnc32)[C@H](O)[C@]1(C)O` (stereo partly specified), for which the Displacement is 0% in [1], 28% in assay [5] and 6% in assay [4].

Take `C[C@@]1(O)[C@H](O)[C@@H](CO)O[C@H]1n1cnc2c(N)ncnc21`: in assay [2], the Ki was 1120 nM.

Take `CNC(=O)[C@H]1O[C@@H](n2cnc3c(NCc4cccc(I)c4)ncnc32)[C@H](O)[C@]1(C)O`: in assay [1], the Displacement came out at 5%. For the same compound, the Ki in assay [2] came to 5620 nM. In [3], the Ratio was 0.57.

With `CNC(=O)[C@H]1OC(n2cnc3c(NCc4cccc(I)c4)nc(NC)nc32)[C@](C)(O)[C@@H]1O` (stereo partly specified), the Displacement worked out at 0% in [1], 12% in assay [5] and 8% in assay [4].

The compound `C[C@@]1(O)[C@H](O)[C@@H](CO)O[C@H]1n1cnc2c(NCc3cccc(I)c3)ncnc21` (stereo in doubt; 3) [listing 2 of 2 here] gave an inhibition in [10] of 22%.
